# In ChEMBL document CHEMBL1828561, “Identification of a potent and selective free fatty acid receptor 1 (FFA1/GPR40) agonist with favorable physicochemical and in vitro ADME properties” (J Med Chem, 2011):
# pEC50: −log10 of the molar value. Active and inactive are the calls of the source. The calls are words filed in the database; no cut-off is given here.
# Columns and labels:
# 1321-N1 [1] = experiment: Selectivity for human FFA1 receptor expressed in human 1321N1 cells over sst receptor; type: cell-based
# [2] = target: T1, Free fatty acid receptor 1 (Homo sapiens, UniProt O14842); experiment: Agonist activity at human FFA1 receptor expressed in human HEK293 assessed as movement of cellular constitiuent by DMR assay; type: functional, cell-based
# T1 sequence (O14842 whole entry): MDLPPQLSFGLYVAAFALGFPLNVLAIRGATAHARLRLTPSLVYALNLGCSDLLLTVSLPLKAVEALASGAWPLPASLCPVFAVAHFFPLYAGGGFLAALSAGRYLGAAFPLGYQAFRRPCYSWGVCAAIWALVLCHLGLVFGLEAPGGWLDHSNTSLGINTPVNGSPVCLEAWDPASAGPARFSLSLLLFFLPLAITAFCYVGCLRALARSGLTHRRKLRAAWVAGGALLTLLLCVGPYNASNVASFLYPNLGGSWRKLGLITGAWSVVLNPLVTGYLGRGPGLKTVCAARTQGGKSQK
# In short: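 FFA1-HEK cells (doxycycline-inducible FLAG-hFFA1, HEK293), 15 000/well on fibronectin-coated 384-well Epic plates, 20–24 h culture. Washed in HBSS/20 mM HEPES, equilibrated 1 h at 28 °C, baseline read, compound added.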
# 1321-N1 [3] = experiment: Selectivity for human FFA1 receptor expressed in human 1321N1 cells over norepinephrine transporter; type: cell-based
# 1321-N1 [4] = experiment: Selectivity for human FFA1 receptor expressed in human 1321N1 cells over NOP receptor; type: cell-based
# 1321-N1 [5] = experiment: Selectivity for human FFA1 receptor expressed in human 1321N1 cells over B2 receptor; type: cell-based
# [6] = target: Free fatty acid receptor 1 (Rattus norvegicus) (UniProt Q8K3T4); experiment: Agonist activity at FFA1 receptor in rat INS-1E cells assessed as increase in glucose-stimulated insulin production at 10 uM after 1 hr by radioimmunoassay in presence of 12 mM glucose; type: functional, cell-based
# Sequence of Free fatty acid receptor 1 (Rattus norvegicus) (Q8K3T4 whole entry): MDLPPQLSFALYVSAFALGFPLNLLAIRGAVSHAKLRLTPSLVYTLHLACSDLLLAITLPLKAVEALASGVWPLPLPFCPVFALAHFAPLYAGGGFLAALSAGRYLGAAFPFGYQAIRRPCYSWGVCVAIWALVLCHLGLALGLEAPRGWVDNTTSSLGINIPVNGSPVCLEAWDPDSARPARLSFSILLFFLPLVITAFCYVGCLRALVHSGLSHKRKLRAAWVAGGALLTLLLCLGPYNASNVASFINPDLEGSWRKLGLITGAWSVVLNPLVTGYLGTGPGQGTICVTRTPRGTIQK
# In short: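 Rat INS-1E cells seeded at 100 000 cells/mL in 24-well plates for 2 days. Incubated 1 h at 37 °C in pH 7.4 HEPES-bicarbonate saline with 1 mM CaCl2 and 0.5 g/L fatty-acid-free BSA plus test substance. Secreted insulin and acid-ethanol-extracted content measured by radioimmunoassay. Mean ± SE, n = 8.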
# 1321-N1 [7] = experiment: Selectivity for human FFA1 receptor expressed in human 1321N1 cells over Y1 receptor; type: cell-based
# 1321-N1 [8] = experiment: Selectivity for human FFA1 receptor expressed in human 1321N1 cells over V1a receptor; type: cell-based
# 1321-N1 [9] = experiment: Selectivity for human FFA1 receptor expressed in human 1321N1 cells over M3 receptor; type: cell-based
# [10] = Inhibition of P-glycoprotein at 100 uM
# In short: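 P-glycoprotein inhibition tested at 100 μM compound.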
# 1321-N1 [11] = experiment: Selectivity for human FFA1 receptor expressed in human 1321N1 cells over MC4 receptor; type: cell-based
# 1321-N1 [12] = experiment: Selectivity for human FFA1 receptor expressed in human 1321N1 cells over MT1 receptor; type: cell-based
# [13] = target: Free fatty acid receptor 1 (Rattus norvegicus) (UniProt Q8K3T4); experiment: Agonist activity at FFA1 receptor in rat INS-1E cells assessed as movement of cellular constitiuent at 0.3 uM by DMR assay in the presence of trans-1-oxo-3-(4-phenoxyphenyl)-2-propyl-1,2,3,4-tetrahydroisoquinoline-4-carboxylic acid; type: functional, cell-based
# In short: (§1)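 Label-free DMR on an Epic optical biosensor. Rat INS-1E cells, 30 000/well on fibronectin-coated 384-well sensor plates, cultured 20–24 h to confluence. Washed in HBSS/20 mM HEPES and equilibrated 1 h at 28 °C. Baseline read, compound added, wavelength shift (pm) monitored ≥5000 s. Antagonist line: 0.3 μM agonist with the FFA1 antagonist over a concentration range, pIC50 derived, n = 4.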
# 1321-N1 [14] = experiment: Selectivity for human FFA1 receptor expressed in human 1321N1 cells over 5HT2B receptor; type: cell-based
# 1321-N1 [15] = experiment: Selectivity for human FFA1 receptor expressed in human 1321N1 cells over 5HT6 receptor; type: cell-based
# 1321-N1 [16] = experiment: Selectivity for human FFA1 receptor expressed in human 1321N1 cells over 5HT3 receptor; type: cell-based
# CYP2C19 = CYP2C19 (Homo sapiens, UniProt P33261); experiment: Inhibition of CYP2C19 at 10 uM; type: ADME
# Sequence of CYP2C19 (P33261 whole entry): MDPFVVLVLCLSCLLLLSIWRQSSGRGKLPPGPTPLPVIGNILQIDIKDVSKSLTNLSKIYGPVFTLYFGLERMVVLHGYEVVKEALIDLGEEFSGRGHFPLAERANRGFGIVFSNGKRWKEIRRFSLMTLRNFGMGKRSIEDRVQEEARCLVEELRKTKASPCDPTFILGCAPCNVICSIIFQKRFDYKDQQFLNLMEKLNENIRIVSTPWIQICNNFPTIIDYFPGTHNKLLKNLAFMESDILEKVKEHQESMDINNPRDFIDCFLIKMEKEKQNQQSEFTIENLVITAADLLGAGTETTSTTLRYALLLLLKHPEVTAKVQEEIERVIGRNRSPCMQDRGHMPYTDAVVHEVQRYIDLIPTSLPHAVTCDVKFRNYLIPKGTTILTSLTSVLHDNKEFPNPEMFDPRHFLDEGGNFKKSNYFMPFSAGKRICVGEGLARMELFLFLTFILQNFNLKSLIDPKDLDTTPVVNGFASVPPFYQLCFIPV
# 1321-N1 [17] = experiment: Selectivity for human FFA1 receptor expressed in human 1321N1 cells over M2 receptor; type: cell-based
# 1321-N1 [18] = experiment: Selectivity for human FFA1 receptor expressed in human 1321N1 cells over VPAC1 receptor; type: cell-based
# [19] = target: Free fatty acid receptor 1 (Rattus norvegicus) (UniProt Q8K3T4); experiment: Agonist activity at FFA1 receptor in rat INS-1E cells assessed as movement of cellular constitiuent by DMR assay; type: functional, cell-based; in short: as §1
# 1321-N1 [20] = experiment: Selectivity for human FFA1 receptor expressed in human 1321N1 cells over NTS1 receptor; type: cell-based
# [21] = Octanol-phosphate buffer partition coefficient, log D of the compound at pH 7.4 by HPLC analysis; type: physicochemical
# 1321-N1 [22] = experiment: Selectivity for human FFA1 receptor expressed in human 1321N1 cells over ETA receptor; type: cell-based
# 1321-N1 [23] = experiment: Selectivity for human FFA1 receptor expressed in human 1321N1 cells over PPARgamma receptor; type: cell-based
# CYP3A4 = CYP3A4 (Homo sapiens, UniProt P08684); experiment: Inhibition of CYP3A4 at 10 uM; type: ADME
# Sequence of CYP3A4 (P08684 whole entry): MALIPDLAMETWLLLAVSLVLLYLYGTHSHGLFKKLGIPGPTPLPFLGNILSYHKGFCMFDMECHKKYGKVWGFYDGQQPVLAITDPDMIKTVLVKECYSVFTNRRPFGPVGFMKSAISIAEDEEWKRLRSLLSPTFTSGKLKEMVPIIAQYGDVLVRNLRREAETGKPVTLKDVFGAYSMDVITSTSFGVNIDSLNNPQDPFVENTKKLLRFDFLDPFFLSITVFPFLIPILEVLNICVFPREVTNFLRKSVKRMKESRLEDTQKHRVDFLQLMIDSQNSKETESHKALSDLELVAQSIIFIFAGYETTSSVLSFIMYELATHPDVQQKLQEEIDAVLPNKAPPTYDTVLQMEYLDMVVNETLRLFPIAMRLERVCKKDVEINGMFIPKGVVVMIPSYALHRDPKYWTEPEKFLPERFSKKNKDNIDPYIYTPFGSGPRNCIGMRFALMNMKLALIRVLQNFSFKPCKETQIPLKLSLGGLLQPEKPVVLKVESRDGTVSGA
# 1321-N1 [24] = experiment: Selectivity for human FFA1 receptor expressed in human 1321N1 cells over Cl- channel; type: cell-based
# 1321-N1 [25] = experiment: Selectivity for human FFA1 receptor expressed in human 1321N1 cells over H1 receptor; type: cell-based
# 1321-N1 [26] = experiment: Selectivity for human FFA1 receptor expressed in human 1321N1 cells over D1 receptor; type: cell-based
# 1321-N1 [27] = experiment: Selectivity for human FFA1 receptor expressed in human 1321N1 cells over Mu receptor; type: cell-based
# 1321-N1 [28] = experiment: Selectivity for human FFA1 receptor expressed in human 1321N1 cells over Delta2 receptor; type: cell-based
# 1321-N1 [29] = experiment: Selectivity for human FFA1 receptor expressed in human 1321N1 cells over NK2 receptor; type: cell-based
# 1321-N1 [30] = experiment: Selectivity for human FFA1 receptor expressed in human 1321N1 cells over 5HT1A receptor; type: cell-based
# 1321-N1 [31] = experiment: Selectivity for human FFA1 receptor expressed in human 1321N1 cells over GAL2 receptor; type: cell-based
# CYP2D6 = CYP2D6 (Homo sapiens, UniProt P10635); experiment: Inhibition of CYP2D6 at 10 uM; type: ADME
# Sequence of CYP2D6 (P10635 whole entry): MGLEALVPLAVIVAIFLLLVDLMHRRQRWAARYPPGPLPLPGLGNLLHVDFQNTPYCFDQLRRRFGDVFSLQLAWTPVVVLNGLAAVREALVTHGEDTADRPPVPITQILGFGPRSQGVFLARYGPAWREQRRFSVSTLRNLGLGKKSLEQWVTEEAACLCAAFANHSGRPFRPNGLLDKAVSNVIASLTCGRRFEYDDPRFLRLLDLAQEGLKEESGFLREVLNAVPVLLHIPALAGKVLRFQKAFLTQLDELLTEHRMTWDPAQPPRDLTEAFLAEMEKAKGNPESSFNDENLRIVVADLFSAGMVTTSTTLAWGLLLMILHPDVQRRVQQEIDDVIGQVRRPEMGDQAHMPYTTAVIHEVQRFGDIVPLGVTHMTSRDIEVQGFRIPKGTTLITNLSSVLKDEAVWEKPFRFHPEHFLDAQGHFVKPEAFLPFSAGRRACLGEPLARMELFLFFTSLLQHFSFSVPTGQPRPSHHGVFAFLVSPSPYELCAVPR
# 1321-N1 [32] = experiment: Selectivity for human FFA1 receptor expressed in human 1321N1 cells over A1 receptor; type: cell-based
# [33] = target: T1, Free fatty acid receptor 1; experiment: Agonist activity at human FFA1 receptor expressed in human 1321N1 cells assessed as calcium mobilization by fluorescence spectrophotometry; type: functional, cell-based
# [34] = Apparent permeability from apical to basolateral side of human Caco2/TC7 cells; type: ADME, cell-based; details: Caco-2
# In short: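 Caco-2 TC7 monolayers, apical to basolateral transport at pH 6.5 apical/7.4 basolateral.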
# 1321-N1 [35] = experiment: Selectivity for human FFA1 receptor expressed in human 1321N1 cells over alpha1 receptor; type: cell-based
# 1321-N1 [36] = experiment: Selectivity for human FFA1 receptor expressed in human 1321N1 cells over CCK1 receptor; type: cell-based
# 1321-N1 [37] = experiment: Selectivity for human FFA1 receptor expressed in human 1321N1 cells over H2 receptor; type: cell-based
# 1321-N1 [38] = experiment: Selectivity for human FFA1 receptor expressed in human 1321N1 cells over CB1 receptor; type: cell-based
# 1321-N1 [39] = experiment: Selectivity for human FFA1 receptor expressed in human 1321N1 cells over kappa receptor; type: cell-based
# HEK293 = experiment: Selectivity for human FFA1 receptor expressed in human 1321N1 cells over human FFA3 receptor expressed in HEK293 cells at 10 uM; type: cell-based
# CYP2C9 = CYP2C9 (Homo sapiens, UniProt P11712); experiment: Inhibition of CYP2C9 at 10 uM; type: ADME
# Sequence of CYP2C9 (P11712 whole entry): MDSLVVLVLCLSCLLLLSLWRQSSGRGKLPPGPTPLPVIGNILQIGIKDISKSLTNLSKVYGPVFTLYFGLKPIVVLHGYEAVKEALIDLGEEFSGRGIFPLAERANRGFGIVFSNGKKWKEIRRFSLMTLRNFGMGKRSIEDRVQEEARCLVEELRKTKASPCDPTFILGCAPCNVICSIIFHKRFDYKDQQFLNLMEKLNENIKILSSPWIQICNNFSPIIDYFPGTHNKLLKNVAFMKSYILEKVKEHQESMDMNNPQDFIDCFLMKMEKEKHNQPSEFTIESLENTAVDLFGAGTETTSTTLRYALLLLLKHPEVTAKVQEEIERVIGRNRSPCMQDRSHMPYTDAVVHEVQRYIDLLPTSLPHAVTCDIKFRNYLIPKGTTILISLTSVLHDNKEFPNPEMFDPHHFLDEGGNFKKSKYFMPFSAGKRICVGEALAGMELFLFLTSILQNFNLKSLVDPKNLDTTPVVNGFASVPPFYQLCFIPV
# 1321-N1 [40] = experiment: Selectivity for human FFA1 receptor expressed in human 1321N1 cells over GABA receptor; type: cell-based
structure (smiles),measurement,setting,value
O=C(O)CCc1ccc(C#Cc2cc(Cl)nc(Cl)c2)cc1,Selectivity ratio,1321-N1 [1],> 100
same,Activity,[2],Active
same,Selectivity ratio,1321-N1 [3],> 100
same,Selectivity ratio,1321-N1 [4],> 100
same,Selectivity ratio,1321-N1 [5],> 100
same,Activity,[6],60%
same,Selectivity ratio,1321-N1 [7],> 100
same,Selectivity ratio,1321-N1 [8],> 100
same,Selectivity ratio,1321-N1 [9],> 100
same,inhibition,[10],-1.9%
same,Selectivity ratio,1321-N1 [11],> 100
same,Selectivity ratio,1321-N1 [12],> 100
same,Activity,[13],inactive
same,Selectivity ratio,1321-N1 [14],> 100
same,Selectivity ratio,1321-N1 [15],> 100
same,Selectivity ratio,1321-N1 [16],> 100
same,inhibition at 10 µM,CYP2C19,-7%
same,Selectivity ratio,1321-N1 [17],> 100
same,Selectivity ratio,1321-N1 [18],> 100
same,Activity,[19],Active
same,Selectivity ratio,1321-N1 [20],> 100
same,logD,[21],1.97
same,Selectivity ratio,1321-N1 [22],> 100
same,Selectivity ratio,1321-N1 [23],> 100
same,inhibition at 10 µM,CYP3A4,5%
same,Selectivity ratio,1321-N1 [24],> 100
same,Selectivity ratio,1321-N1 [25],> 100
same,Selectivity ratio,1321-N1 [26],> 100
same,Selectivity ratio,1321-N1 [27],> 100
same,Selectivity ratio,1321-N1 [28],> 100
same,Selectivity ratio,1321-N1 [29],> 100
same,Selectivity ratio,1321-N1 [30],> 100
same,Selectivity ratio,1321-N1 [31],> 100
same,inhibition at 10 µM,CYP2D6,5%
same,Selectivity ratio,1321-N1 [32],> 100
same,pEC50,[33],7.39
same,Papp A→B,[34],112 ×10⁻⁶ cm/s
same,Selectivity ratio,1321-N1 [35],> 100
same,Selectivity ratio,1321-N1 [36],> 100
same,Selectivity ratio,1321-N1 [37],> 100
same,Selectivity ratio,1321-N1 [38],> 100
same,Selectivity ratio,1321-N1 [39],> 100
same,Selectivity ratio,HEK293,> 100
same,inhibition at 10 µM,CYP2C9,-4%
same,Selectivity ratio,1321-N1 [40],> 100
